# Activity calls are given as the source filed them. The rule behind the calls is not given here.
# Tests used:
# [1] = biological target: T1, NAD-dependent protein deacylase sirtuin-6 (Homo sapiens, UniProt Q8N6T7); test: […] in human PANC1 cells assessed as reduction in H3K56ac levels incubated for 72 hrs by Western blot analysis; format: cell-based; details: PANC-1
# Outline: (§1)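 Cells incubated 72 h with various compound concentrations; whole-cell RIPA lysates with protease inhibitors, BCA-normalised, separated on 12% SDS-PAGE, transferred to PVDF, blocked in 5% milk or BSA. Probed 10 h at 4 °C with antibodies to SIRT6, acetyl-H3K9/K18/K56, total H3, Lin28b, Myc, IGF2BP3, β-actin; HRP secondary, chemiluminescent detection.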
# PANC-1 [2] = test: Inhibition of cell migration of human PANC1 cells at 10 umol/L incubated for 24 hrs by inverted microscopy relative to control; format: functional; details: PANC-1, 24 h
# Outline: (§2)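 PDAC cells are grown to a confluent monolayer at 37 °C in 5% CO2. The monolayer is scratched with a 200 μL pipette tip to make a gap of constant width, then washed with PBS. Cells are exposed to a range of compound concentrations. They are imaged by inverted microscope after 24 h. Migrated cells are counted by hand, and inhibition is expressed relative to untreated wells (100%).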
# [3] = Toxicity in BALB/c nude mouse xenografted with human PANC1 cells assessed as induction of body weight loss at 100 to 150 mg/kg/day, po for 30 days; format: organism-based, PANC-1; details: in vivo, 720 h
# Outline: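 Female BALB/c nude mice, 6–8 weeks old, received 5×10⁶–1×10⁷ PANC-1 cells subcutaneously in the right flank. Once tumors reached 130–150 mm³, mice were randomized (n = 6) to vehicle or 100 or 150 mg/kg/d given orally for 30 days. Body weight and toxicity were monitored against the vehicle group.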
# [4] = biological target: T1, NAD-dependent protein deacylase sirtuin-6; test: […] in human BxPC3 cells assessed as reduction in Lin28b expression levels at 25 uM incubated for 72 hrs by Western blot analysis; format: cell-based; details: BXPC-3; outline: as §1
# PANC-1 [5] = test: Inhibition of colony formation in human PANC1 cells incubated for 9 to 18 days by crystal violet staining based assay; format: functional, cell-based
# Outline: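 Cells are seeded per well at the line-specific density: BXPC-3 750, PANC-1 500, AsPC-1 2200, MIAPaCa-2 500. Compound at several concentrations is added after 24 h. Incubation runs 9–18 days (BXPC-3 18 days, PANC-1 14 days). Cells are then fixed with 4% paraformaldehyde and stained with crystal violet, and colonies of more than 50 cells are counted.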
# [6] = Clearance in Sprague-Dawley rat at 2 mg/kg, iv after 0.25 to 24 hrs by LC-MS/MS analysis; format: ADME, organism-based; details: in vivo
# Outline: (§3)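 Male Sprague-Dawley rats, 6-8 weeks old. Dosing solution of 10 (PO) or 2 (IV) mg/mL in 5% DMSO, 10% Solutol and 85% saline, pH 7. Blood taken by cardiac puncture at 0.083–24 h (PO) or 0.25–24 h (IV). Plasma levels measured by LC-MS/MS. Values are mean ± SD, n = 3.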
# ASPC1 = test: Antiproliferative activity against human AsPC1 cells assessed as reduction in cell viability incubated for 72 hrs by MTT assay; format: functional, cell-based
# Outline: (§4)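 PDAC cells grown in DMEM or RPMI1640 with 10% FBS and penicillin/streptomycin at 37 °C, 5% CO2. Plated in triplicate, then treated with a concentration series for 72 h. Viability read by MTT. IC50 calculated from dose-response curves.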
# NCI-H526 = test: Antiproliferative activity against human NCI-H526 cells assessed as reduction in cell viability incubated for 72 hrs by MTT assay; format: functional, cell-based
# MIA PaCa-2 [7] = test: Antiproliferative activity against human MIAPaCa2 cells assessed as reduction in cell viability incubated for 72 hrs by MTT assay; format: functional, cell-based; outline: as §4
# [8] = AUC (0 to infinity) in Sprague-Dawley rat at 10 mg/kg, po after 0.083 to 24 hrs by LC-MS/MS analysis; format: ADME, organism-based; design: dose 10 mg/kg, time infinity, route oral; details: in vivo; outline: as §3
# SW-620 = test: Antiproliferative activity against human SW620 cells assessed as reduction in cell viability incubated for 72 hrs by MTT assay; format: functional, cell-based
# [9] = Cmax in Sprague-Dawley rat at 10 mg/kg, po after 0.083 to 24 hrs by LC-MS/MS analysis; format: ADME, organism-based; design: dose 10 mg/kg, route oral; details: in vivo; outline: as §3
# MIA PaCa-2 [10] = test: Inhibition of cell migration of human MIAPaCa2 cells at 10 umol/L incubated for 24 hrs by inverted microscopy relative to control; format: functional; details: MIA PaCa-2, 24 h; outline: as §2
# Histone deacetylase 4 = Histone deacetylase 4 (Homo sapiens, UniProt P56524); test: Inhibition of HDAC4 (unknown origin) by FDL assay
# Histone deacetylase 4, sequence (P56524 whole entry): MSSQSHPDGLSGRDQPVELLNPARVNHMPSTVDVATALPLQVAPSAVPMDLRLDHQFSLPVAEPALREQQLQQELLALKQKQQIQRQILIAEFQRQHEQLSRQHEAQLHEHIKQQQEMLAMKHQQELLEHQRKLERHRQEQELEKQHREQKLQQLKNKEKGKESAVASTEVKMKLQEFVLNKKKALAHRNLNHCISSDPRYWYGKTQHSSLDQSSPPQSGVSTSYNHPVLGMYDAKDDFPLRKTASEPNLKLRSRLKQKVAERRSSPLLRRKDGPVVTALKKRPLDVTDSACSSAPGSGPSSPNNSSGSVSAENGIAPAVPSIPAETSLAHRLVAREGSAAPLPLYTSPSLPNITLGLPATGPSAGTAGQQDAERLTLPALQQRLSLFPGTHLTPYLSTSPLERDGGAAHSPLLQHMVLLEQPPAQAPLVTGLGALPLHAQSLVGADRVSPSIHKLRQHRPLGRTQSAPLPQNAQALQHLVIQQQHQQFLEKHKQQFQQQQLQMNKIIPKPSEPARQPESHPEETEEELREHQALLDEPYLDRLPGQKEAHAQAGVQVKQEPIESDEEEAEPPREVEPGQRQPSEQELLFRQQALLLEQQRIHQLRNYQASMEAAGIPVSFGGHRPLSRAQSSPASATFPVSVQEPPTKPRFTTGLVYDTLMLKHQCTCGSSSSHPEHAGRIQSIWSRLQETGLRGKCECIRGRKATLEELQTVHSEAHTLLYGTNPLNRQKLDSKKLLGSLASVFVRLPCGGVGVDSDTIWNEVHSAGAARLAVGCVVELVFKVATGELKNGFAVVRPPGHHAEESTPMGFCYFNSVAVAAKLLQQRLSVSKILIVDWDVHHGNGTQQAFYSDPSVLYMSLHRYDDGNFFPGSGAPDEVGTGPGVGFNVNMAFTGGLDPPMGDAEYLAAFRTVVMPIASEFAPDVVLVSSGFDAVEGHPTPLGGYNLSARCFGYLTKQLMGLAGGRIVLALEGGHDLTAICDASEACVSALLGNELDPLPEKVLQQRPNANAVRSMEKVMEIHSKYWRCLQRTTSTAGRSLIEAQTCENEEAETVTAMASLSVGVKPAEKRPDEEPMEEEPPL
# Outline: (§5)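 Selectivity testing by FDL assay at concentrations up to 200 µM. SIRT1-2 assays run by an outside contract provider. Values reported as IC50.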
# PANC-1 [11] = test: Antitumor activity against human PANC1 cells xenografted in BALB/c nude mouse assessed as inhibition of tumor growth at 150 mg/kg/day, po for 30 days relative to control; format: functional; details: PANC-1, po, 720 h, read-out: TGI
# Outline: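 Female BALB/c nude mice, 6-8 weeks old, injected subcutaneously in the right flank with 5×10^6–1×10^7 PANC-1 cells. At 130-150 mm³, mice randomized into 4 groups (n = 6) and dosed orally once daily for 30 days against vehicle. Tumor volume followed over time. Inhibition rate assessed against control.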
# NCI-H446 = test: Antiproliferative activity against human NCI-H446 cells assessed as reduction in cell viability incubated for 72 hrs by MTT assay; format: functional, cell-based
# [12] = biological target: Polyamine deacetylase HDAC10 (Homo sapiens, UniProt Q969S8); test: Inhibition of HDAC10 (unknown origin) by FDL assay; outline: as §5
# Polyamine deacetylase HDAC10, sequence (Q969S8 whole entry): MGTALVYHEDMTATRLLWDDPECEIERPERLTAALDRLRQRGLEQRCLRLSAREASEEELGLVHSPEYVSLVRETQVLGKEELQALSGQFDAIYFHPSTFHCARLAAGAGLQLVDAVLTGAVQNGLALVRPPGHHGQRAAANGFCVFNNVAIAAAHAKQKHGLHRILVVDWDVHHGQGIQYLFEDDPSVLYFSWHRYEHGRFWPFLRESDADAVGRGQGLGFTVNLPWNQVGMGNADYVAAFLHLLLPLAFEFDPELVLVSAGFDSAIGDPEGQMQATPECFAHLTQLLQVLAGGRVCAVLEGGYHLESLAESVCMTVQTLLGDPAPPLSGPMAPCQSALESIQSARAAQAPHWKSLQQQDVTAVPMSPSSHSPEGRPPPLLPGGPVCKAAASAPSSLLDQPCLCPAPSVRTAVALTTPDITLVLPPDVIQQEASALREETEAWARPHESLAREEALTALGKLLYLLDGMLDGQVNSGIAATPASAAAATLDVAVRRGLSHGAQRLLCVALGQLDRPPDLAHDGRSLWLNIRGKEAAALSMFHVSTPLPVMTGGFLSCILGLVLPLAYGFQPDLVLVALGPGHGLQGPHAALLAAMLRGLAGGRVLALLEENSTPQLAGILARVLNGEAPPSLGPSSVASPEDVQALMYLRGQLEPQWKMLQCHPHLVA
# PANC-1 [13] = test: Induction of apoptosis in human PANC1 cells incubated for 48 hrs by propidium iodide and Annexin V-FITC staining based flow cytometry; format: functional, cell-based
# Outline: (§6)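 PANC-1 and BXPC-3 cells seeded in 6-well plates and treated with a concentration series for 48 h. Stained with Annexin V-FITC and propidium iodide for 10 min in the dark. Annexin V+ populations measured by flow cytometry.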
# BXPC-3 [14] = test: Antiproliferative activity against human BxPC3 cells assessed as reduction in cell viability incubated for 72 hrs by MTT assay; format: functional, cell-based; outline: as §4
# Histone deacetylase 5 = Histone deacetylase 5 (Homo sapiens, UniProt Q9UQL6); test: Inhibition of HDAC5 (unknown origin) by FDL assay; outline: as §5
# Histone deacetylase 5, sequence (Q9UQL6 whole entry): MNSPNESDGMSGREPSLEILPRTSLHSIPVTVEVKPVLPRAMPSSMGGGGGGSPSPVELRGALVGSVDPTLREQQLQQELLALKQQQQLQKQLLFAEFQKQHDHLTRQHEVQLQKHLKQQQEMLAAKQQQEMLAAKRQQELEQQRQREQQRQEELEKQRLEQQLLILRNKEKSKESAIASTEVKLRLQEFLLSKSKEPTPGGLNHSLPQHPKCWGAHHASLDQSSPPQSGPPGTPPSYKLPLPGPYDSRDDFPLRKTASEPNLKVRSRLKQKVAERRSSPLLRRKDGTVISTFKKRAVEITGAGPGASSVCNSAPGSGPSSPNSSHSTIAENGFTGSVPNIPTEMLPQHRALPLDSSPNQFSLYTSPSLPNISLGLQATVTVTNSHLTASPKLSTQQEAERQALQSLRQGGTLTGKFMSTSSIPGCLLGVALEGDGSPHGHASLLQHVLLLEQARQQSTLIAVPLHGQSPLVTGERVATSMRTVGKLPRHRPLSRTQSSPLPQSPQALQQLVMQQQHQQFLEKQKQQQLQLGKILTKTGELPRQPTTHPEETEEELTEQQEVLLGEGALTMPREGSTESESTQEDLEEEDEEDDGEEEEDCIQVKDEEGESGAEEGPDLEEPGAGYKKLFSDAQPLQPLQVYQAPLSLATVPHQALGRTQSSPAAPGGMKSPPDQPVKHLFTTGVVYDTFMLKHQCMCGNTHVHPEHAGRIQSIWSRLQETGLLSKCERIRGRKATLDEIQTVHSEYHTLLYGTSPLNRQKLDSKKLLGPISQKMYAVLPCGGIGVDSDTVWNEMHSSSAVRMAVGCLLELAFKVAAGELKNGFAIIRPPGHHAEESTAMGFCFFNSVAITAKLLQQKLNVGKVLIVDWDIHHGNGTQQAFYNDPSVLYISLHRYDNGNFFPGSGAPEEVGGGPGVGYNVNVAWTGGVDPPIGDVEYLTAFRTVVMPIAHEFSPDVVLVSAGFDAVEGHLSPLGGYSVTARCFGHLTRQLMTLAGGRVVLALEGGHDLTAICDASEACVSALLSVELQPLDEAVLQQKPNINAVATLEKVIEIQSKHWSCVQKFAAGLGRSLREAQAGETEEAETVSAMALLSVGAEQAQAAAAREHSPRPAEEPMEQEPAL
# BXPC-3 [15] = test: Induction of apoptosis in human BxPC3 cells incubated for 48 hrs by propidium iodide and Annexin V-FITC staining based flow cytometry; format: functional, cell-based; outline: as §6
# [16] = AUC (0 to t) in Sprague-Dawley rat at 2 mg/kg, iv after 0.25 to 24 hrs by LC-MS/MS analysis; format: ADME, organism-based; details: in vivo; outline: as §3
# T1 sequence (Q8N6T7 whole entry): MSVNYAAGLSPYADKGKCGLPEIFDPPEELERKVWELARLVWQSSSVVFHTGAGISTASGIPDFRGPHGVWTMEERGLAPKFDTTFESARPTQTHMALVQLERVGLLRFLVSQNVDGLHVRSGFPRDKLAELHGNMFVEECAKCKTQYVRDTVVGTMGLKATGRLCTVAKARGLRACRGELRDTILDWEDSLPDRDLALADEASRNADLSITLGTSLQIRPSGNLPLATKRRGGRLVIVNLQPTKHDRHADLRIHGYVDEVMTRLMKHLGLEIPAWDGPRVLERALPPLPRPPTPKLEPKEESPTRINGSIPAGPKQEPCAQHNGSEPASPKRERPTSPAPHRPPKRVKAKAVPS
compound,measurement,setting,value
O=C(NC(c1ccccc1)c1ccccc1)c1cc(-c2cc3ccccc3o2)nc2ccccc12,inhibition,[1],Dose-dependent effect
same,inhibition at 10 µM,PANC-1 [2],87.8%
same,Activity,[3],Non-Toxic
same,inhibition,[4],Active
same,inhibition,PANC-1 [5],Dose-dependent effect
same,CL,[6],10 mL/min/kg
same,Activity,ASPC1,Dose-dependent effect
same,IC50,"ASPC1; ASPC1, 72 h",9.66 µM
same,Activity,NCI-H526,Active
same,Activity,MIA PaCa-2 [7],Dose-dependent effect
same,IC50,"MIA PaCa-2 [7]; MIA PaCa-2, 72 h",7.1 µM
same,AUC,[8],755.57 ng·mL·h
same,Activity,SW-620,Active
same,Cmax,[9],98.5 ng/mL
same,inhibition at 10 µM,MIA PaCa-2 [10],57.2%
same,IC50,Histone deacetylase 4,> 200 µM
same,inhibition in vivo at 150 mg/kg/day,PANC-1 [11],90.2%
same,Activity,NCI-H446,Active
same,IC50,[12],> 200 µM
same,Activity,PANC-1 [13],Dose-dependent effect
same,Activity,BXPC-3 [14],Dose-dependent effect
same,IC50,"BXPC-3 [14]; BXPC-3, 72 h",8.27 µM
same,IC50,Histone deacetylase 5,> 200 µM
same,Activity,BXPC-3 [15],Dose-dependent effect
same,AUCt,[16],3326.13 ng·mL·h
